Results from different studies.
Compare with care: the assays were run in different laboratories.
Target: Serine/threonine-protein kinase TAO3 (TAOK3, Homo sapiens, UniProt Q9H2K8)
Sequence (Q9H2K8 1-898, as in one of the studies): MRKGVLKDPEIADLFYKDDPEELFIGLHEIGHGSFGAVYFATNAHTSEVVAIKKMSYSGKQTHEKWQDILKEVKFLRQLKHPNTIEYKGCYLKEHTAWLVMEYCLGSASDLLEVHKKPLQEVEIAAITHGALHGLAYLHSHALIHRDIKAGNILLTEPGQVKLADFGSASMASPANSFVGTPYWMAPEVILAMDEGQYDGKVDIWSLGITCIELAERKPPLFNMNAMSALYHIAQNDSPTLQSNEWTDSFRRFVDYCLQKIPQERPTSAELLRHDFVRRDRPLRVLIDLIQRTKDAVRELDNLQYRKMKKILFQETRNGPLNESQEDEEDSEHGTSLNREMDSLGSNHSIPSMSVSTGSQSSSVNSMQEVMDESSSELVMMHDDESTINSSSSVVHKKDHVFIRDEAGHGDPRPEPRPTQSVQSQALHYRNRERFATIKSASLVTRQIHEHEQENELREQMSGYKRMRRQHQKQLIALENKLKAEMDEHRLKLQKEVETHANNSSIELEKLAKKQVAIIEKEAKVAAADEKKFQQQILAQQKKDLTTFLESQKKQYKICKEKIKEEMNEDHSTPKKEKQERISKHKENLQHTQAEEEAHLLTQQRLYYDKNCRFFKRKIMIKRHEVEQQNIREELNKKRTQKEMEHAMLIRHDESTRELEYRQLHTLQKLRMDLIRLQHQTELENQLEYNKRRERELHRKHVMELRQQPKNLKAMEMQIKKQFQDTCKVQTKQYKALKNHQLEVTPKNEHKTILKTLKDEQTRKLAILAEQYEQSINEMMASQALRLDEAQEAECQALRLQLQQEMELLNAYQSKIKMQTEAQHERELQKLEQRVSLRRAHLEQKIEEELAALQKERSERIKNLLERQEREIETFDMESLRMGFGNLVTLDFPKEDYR

| Compound | read-out | mode | technique | concentration | measurement | result |
| --- | --- | --- | --- | --- | --- | --- |
| O=C1Nc2ccc(Cl)cc2C1=Cc1cc(Cl)c(O)c(Cl)c1 | cell-free assay |  |  | 0.5 µM | remaining signal | 50.6% |
| Nc1ncnc2occ(-c3ccc(NC(=O)Nc4cc(C(F)(F)F)ccc4F)cc3)c12 | cell-free assay | inhibitor |  | 20 µM | remaining signal | 0.05% |
| Cc1cnc(NC2CCOCC2)nc1-n1cnc(C(=O)NC(CN)c2cc(F)cc(Cl)c2)c1 (stereo not shown) | enzyme activity | inhibitor | radiometric | 1 µM | remaining activity | 89% |
| CCOCCn1cc(C(=O)Nc2ccc(-n3nc(-c4cccnc4)cc3C(F)(F)F)cn2)ccc1=O | cell-free assay |  | competition with immobilised ligand | 1 µM | remaining binding | 66% |
| CC(C)(C)c1nc2c(s1)c1nc(N)ncc1c1ccc(NS(=O)(=O)c3c(F)cccc3F)c(F)c12 | enzyme activity | inhibitor | radiometric | 1 µM | remaining activity | 87% |
| CC1=C(C#N)C(c2ccc3c(c2)c(NC(=O)c2ccccc2C)nn3C)C(C#N)=C(C)N1 | cell-free assay |  | competition with immobilised ligand | 1 µM | remaining binding | 80% |
| CCCOc1ccc(OC)c(F)c1C(=O)c1ccc(C(=O)N[C@@H]2CNC[C@H]2NC(=O)c2ccc3[nH]ncc3c2)cc1 | enzyme activity | inhibitor |  | 10 µM | remaining activity | 81% |
| CCCCN(CCCC)C(=O)CN1C[C@H](c2cc(OC)c3c(c2)OCO3)[C@@H](C(=O)O)[C@@H]1CC(C)(C)CCC | cell-free assay |  | competition with immobilised ligand | 1 µM | remaining binding | 63.2% |
| Clc1ccc(Nc2nnc(Cc3ccncc3)c3ccccc23)cc1 | cell-free assay |  |  | 0.5 µM | remaining signal | 99.9% |
| Cc1nccc(COC(=O)N2C[C@@H]3[C@@H](CNC(=O)c4ccc5[nH]nnc5c4)[C@@H]3C2)n1 | cell-free assay |  | competition with immobilised ligand | 1 µM | remaining binding | 83% |
| COc1cc(-c2cc(-c3ccc(N4CCNCC4)cc3)cnc2C)cc(OC)c1OC | enzyme activity | inhibitor |  | 0.1 µM | inhibition | 3% |
| Cc1ccc(Nc2nccc(N(C)c3ccc4c(C)n(C)nc4c3)n2)cc1S(N)(=O)=O | enzyme activity | inhibitor |  | 0.3 µM | inhibition | 60% |
| CCCS(=O)(=O)Nc1ccc(F)c(C(=O)c2c[nH]c3ncc(-c4ccc(Cl)cc4)cc23)c1F | enzyme activity | inhibitor |  | 1 µM | inhibition | < 10% |
| O=C1NC(=O)c2cc(Nc3ccc(F)cc3)c(Nc3ccc(F)cc3)cc21 | cell-free assay |  |  | 0.5 µM | remaining signal | 89.9% |
| CN(C)c1nccc(-c2cnn3ncccc23)n1 | binding |  |  | 1 µM | remaining binding | 73% |
| COc1cc2c(N3CCN(C(=O)Nc4ccc(OC(C)C)cc4)CC3)ncnc2cc1OCCCN1CCCCC1 | cell-free assay |  |  | 0.5 µM | remaining signal | 96.8% |
| CN(C)C(=O)Cn1cc(-c2nc(C3(c4ccc(-c5cnc(N)nc5)cc4)CC3)no2)cn1 | cell-free assay |  | competition with immobilised ligand | 1 µM | remaining binding | 67% |
| CNC(=O)c1cc(Oc2ccc(NC(=O)Nc3ccc(Cl)c(C(F)(F)F)c3)cc2)ccn1 | enzyme activity | inhibitor |  | 0.3 µM | inhibition | 77% |
| CCC(=N\O)/C(C)=C/c1ccc(F)cc1 | cell-free assay |  | competition with immobilised ligand | 1 µM | remaining binding | 86% |
| C#Cc1cccc(Nc2ncnc3cc(OCCOC)c(OCCOC)cc23)c1 | cell-free assay |  |  | 0.5 µM | remaining signal | 106% |
| COCCOc1nc(-c2ccc(Cl)nc2)nc2c1CN(C(=O)c1ncn3ccccc13)CC2 | cell-free assay |  | competition with immobilised ligand | 0.1 µM | remaining binding | 100% |
| O=C(Nc1cnn(-c2csc(C(=O)NC3COC3)c2)c1)Nc1c(F)cccc1Cl | enzyme activity | inhibitor |  | 5 µM | remaining activity | 90.2% |
